Article PMC6993754 (Pharmacology Research & Perspectives, 2020)

T1: recombinant CYP2J2 (Homo sapiens, UniProt P51589)
T1 sequence (P51589 1-502): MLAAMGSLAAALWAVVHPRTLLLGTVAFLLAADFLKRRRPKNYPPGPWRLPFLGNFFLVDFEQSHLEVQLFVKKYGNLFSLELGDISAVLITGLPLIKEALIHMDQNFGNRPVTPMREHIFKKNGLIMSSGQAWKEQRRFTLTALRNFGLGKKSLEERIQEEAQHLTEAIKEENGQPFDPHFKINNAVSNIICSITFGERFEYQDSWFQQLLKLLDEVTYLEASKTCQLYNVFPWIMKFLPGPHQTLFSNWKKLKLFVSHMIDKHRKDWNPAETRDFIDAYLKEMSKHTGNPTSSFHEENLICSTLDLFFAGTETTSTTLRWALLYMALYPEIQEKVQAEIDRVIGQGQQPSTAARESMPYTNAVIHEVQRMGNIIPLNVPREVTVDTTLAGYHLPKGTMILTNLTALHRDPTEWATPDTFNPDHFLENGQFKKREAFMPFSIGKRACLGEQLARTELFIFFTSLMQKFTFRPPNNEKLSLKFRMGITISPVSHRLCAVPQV


What was measured:
recombinant CYP2J2 = target: T1, recombinant CYP2J2
human hepatocytes = conditions: oxidation, hydrolysis, and glucuronidation; cited from earlier work
CB2 receptor = conditions: cited from earlier work
[1] = Time‐dependent metabolism of STS‐135 in genotyped HLMs CYP3A5*1/*1; format: in vitro ADME; conditions: human, genotyped CYP3A5*1/*1 human liver microsomes, pH 7.4
Method in brief: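 CYP3A5-genotyped human liver microsomes (*1/*1 or *3/*3) incubated with test compound in 0.1 mol/L KPO₄, pH 7.4, with NADPH-regenerating system at 37°C. Sampled at 0, 10, 20, 30, 45, 60, 90 and 120 min, ethanol-stopped, centrifuged and analysed by UPLC-UV (300 nm) for parent depletion. Half-life determined directly by linear regression; triplicate reactions.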

[2] = tested on: human brain microsomes (HBMs); assay: Screening of STS‐135 oxidative metabolism with HBMs; format: in vitro ADME; conditions: STS‐135 50 µmol/L
Method in brief: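 Pooled 50-donor human brain microsomes with test compound (50 µmol/L, 2% DMSO) in 0.1 mol/L KPO₄, pH 7.4. Stopped with equal-volume ethanol, centrifuged; UPLC-UV at 300 nm for M21/M25. No-substrate, no-protein and no-NADPH controls; triplicate; nmol/mg protein/min.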

CB1 receptor = conditions: cited from earlier work
not read = substrate: O=C(NC12CC3CC(CC(C3)C1)C2)c1cn(CCCCCF)c2ccccc12; assay: not read; conditions: 37.0 °C

Row | Molecule | K m, production of M25 (Figure 6 legend) (recombinant CYP2J2) | Number of metabolites formed (human hepatocytes) [metabolites] | Agonist activity at CB2 receptor (CB2 receptor) | half-life [1] [min] | Specific activity, formation of M21 [2] | Specific activity, formation of M25 [2] | Agonist activity at CB1 receptor (CB1 receptor) | Km (not read) [µM] | Vmax (not read) [pmol/min/mg protein]
1 | O=C(NC12CC3CC(CC(C3)C1)C2)c1cn(CCCCCF)c2ccccc12 [STS‐135, N‐(adamantan‐1‐yl)‐1‐(5‐fluoropentyl)‐1H‐indole‐3‐carboxamide] | 11.2389 ± 1.733 | 29 | potent agonist | 21.1 | no detectable metabolites | no detectable metabolites | potent agonist |  | 
2 | recombinant CYP2J2 (Homo sapiens) (protein) MLAAMGSLAAALWAVVHPRTLLLGTVAFLLAADFLKRRRPKNYPPGPWRLPFLGNFFLVDFEQSHLEVQLFVKKYGNLFSLELGDISAVLITGLPLIKEALIHMDQNFGNRPVTPMREHIFKKNGLIMSSGQAWKEQRRFTLTALRNFGLGKKSLEERIQEEAQHLTEAIKEENGQPFDPHFKINNAVSNIICSITFGERFEYQDSWFQQLLKLLDEVTYLEASKTCQLYNVFPWIMKFLPGPHQTLFSNWKKLKLFVSHMIDKHRKDWNPAETRDFIDAYLKEMSKHTGNPTSSFHEENLICSTLDLFFAGTETTSTTLRWALLYMALYPEIQEKVQAEIDRVIGQGQQPSTAARESMPYTNAVIHEVQRMGNIIPLNVPREVTVDTTLAGYHLPKGTMILTNLTALHRDPTEWATPDTFNPDHFLENGQFKKREAFMPFSIGKRACLGEQLARTELFIFFTSLMQKFTFRPPNNEKLSLKFRMGITISPVSHRLCAVPQV |  |  |  |  |  |  |  | 11.2 ± 1.7 | 17.2 ± 0.5
